The source of these data is ChEMBL document CHEMBL1141573, “Quinolone 3-carboxylic acid pharmacophore: design of second generation HIV-1 integrase inhibitors” (J Med Chem, 2008).

Calls of active or inactive are those of the source. No cut-off for these calls is given here. Where only a bound is given, the exact number is not on record here.

The target of data set [1] is Human immunodeficiency virus type 1 integrase (Human immunodeficiency virus 1) (UniProt Q7ZJM1). Nature of the data set: Inhibition of HIV1 integrase at 100 uM. The method, boiled down:
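Wild-type recombinant IN (200 nM final) preincubated with compound 30 min at 30 °C in buffer with 7.5 mM MnCl2, 10% DMSO, MOPS pH 7.2. Then 20 nM 5′-32P-labeled 21-mer U5 LTR duplex added for 1 h. Reactions quenched with formamide loading dye. Conversion to 19-mer (3′-processing) and strand transfer products gives % inhibition versus DNA alone and DNA plus IN.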

Data set [2] deals with Human immunodeficiency virus 1. Nature of the data set: Antiviral activity against HIV1 in MT4 cells assessed as inhibition of viral-induced cytopathic effect by MTT method. The class given is functional, organism-based. As to conditions: Human immunodeficiency virus 1, MT4. The method, boiled down: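 MT-4 cells (RPMI 1640 with 10% heat-inactivated FCS, 2 mM L-glutamine, 37 °C, 5% CO2) infected with 100–300 CCID50 of HIV-1(IIIB) in presence of 5-fold serial compound dilutions. Viral CPE read by MTT reduction to formazan measured spectrophotometrically. IC50 = concentration giving 50% protection against CPE.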
In general terms: Cytopathic effects are the visible damage that an infection or toxin causes in cultured cells.

Data set [3] has as its target T1, Human immunodeficiency virus type 1 integrase (Human immunodeficiency virus 1, UniProt Q7ZJM1). Nature of the data set: Inhibition of HIV1 integrase 3'-end processing activity. Summed up: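 Wild-type recombinant IN, 200 nM final, preincubated with inhibitor at 30 °C for 30 min in buffer with 7.5 mM MnCl2, 10% DMSO, 25 mM MOPS pH 7.2. Then 20 nM 5′-32P-labeled 21-mer U5 LTR duplex substrate added, incubated a further 1 h. 21-mer to 19-mer conversion gives % inhibition versus DNA-alone and no-drug controls. IC50 from log concentration versus % inhibition.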

Data set [4] has as its target T1, Human immunodeficiency virus type 1 integrase. Nature of the data set: Inhibition of HIV1 integrase strand transfer activity.
Data set [5] in a line: Cytotoxicity against human MT4 cells. The class given is cell-based. Summed up:
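Viability of mock-infected MT-4 cells after 5 days of incubation, measured by MTT reduction to formazan read spectrophotometrically; CC50 derived.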

T1 sequence (Q7ZJM1 whole entry): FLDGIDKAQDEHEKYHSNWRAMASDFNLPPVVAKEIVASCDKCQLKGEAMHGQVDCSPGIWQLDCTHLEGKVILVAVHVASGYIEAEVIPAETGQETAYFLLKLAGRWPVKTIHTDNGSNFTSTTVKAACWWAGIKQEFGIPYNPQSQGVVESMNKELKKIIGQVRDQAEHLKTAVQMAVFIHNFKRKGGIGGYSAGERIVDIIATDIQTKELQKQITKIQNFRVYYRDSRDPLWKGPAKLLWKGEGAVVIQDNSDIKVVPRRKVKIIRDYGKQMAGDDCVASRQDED
Chain of Human immunodeficiency virus type 1 integrase (Human immunodeficiency virus 1) (Q7ZJM1 as listed by the source): as the sequence (Q7ZJM1 whole entry) above

For the molecule `Cc1ccc2[nH]c(CNC(=O)CCC(=O)O)cc2c1`, the outcome in data set [1] was inactive.

`CC(C)[C@H](CO)n1cc(C(=O)O)c(=O)c2cc(Cc3cccc(Cl)c3F)ccc21`: the EC50 in data set [2] was found to be 0.007 µM.

In the case of `COc1cc(CNc2nn[nH]n2)ccc1OCc1ccc(C)cc1`, in data set [1], the result was inactive.

With `COc1cc(CNc2nn[nH]n2)ccc1OCc1ccc(F)cc1`, the result in data set [1] was inactive. In the case of `COc1cc2c(cc1Cc1cccc(Cl)c1F)c(=O)c(C(=O)O)cn2[C@@H](CO)C(C)C`, the EC50 in data set [2] is 0.0009 µM.

As to `Cc1cc(-c2cccnc2)c(C#N)c(SCC(=O)O)n1`, the outcome in data set [1] was inactive.

As for `COc1cc(CNc2nn[nH]n2)ccc1OCc1c(F)cccc1Cl`, the result in data set [1] was inactive. For the molecule `Cc1ccc2nc(-c3ccc(NC(=O)/C=C/C(=O)O)cc3)sc2c1`, the IC50 amounted to 48 µM in data set [3] and 23 µM in data set [4]. On to `Cc1ccc2nc(NC(=O)CCC(=O)O)sc2c1`, for which the result in data set [1] was inactive. `O=C(O)c1c[nH]c2ccc(Cc3cccc(Cl)c3F)cc2c1=O`: the EC50 in data set [2] came to 0.805 µM.

Regarding `COc1cc(CNc2nn[nH]n2)ccc1OCc1cccc(C)c1`, in data set [1], the outcome was inactive.

Turning to `O=C(O)c1ccccc1SCCSc1ccccc1C(=O)O`, the outcome in data set [1] was inactive. For `COc1cc(CNc2nn[nH]n2)ccc1OCc1cccc(Cl)c1`, in data set [1], the result was inactive. Regarding `O=C(Nc1ccccn1)c1ccc(NC(=O)C2CC=CCC2C(=O)O)cc1` (stereo unspecified), in data set [1], the result was inactive. Turning to `O=C(O)CCCC(=O)Nc1nc(-c2cccc3ccccc23)cs1`, in data set [1], the result was inactive. Turning to `COc1ccc(-c2nnc(SCC(=O)N/N=C/c3ccccc3C(=O)O)n2-c2ccccc2)cc1OC`, the outcome in data set [1] was inactive. With `COc1ccc(-c2ccc(-c3nnn(C(C)C(=O)O)n3)cc2)cc1` (stereo unspecified), the result in data set [1] was inactive. As for `O=C(O)c1cn(CCO)c2ccc(Cc3cccc(Cl)c3F)cc2c1=O`, in data set [2], the EC50 is 0.076 µM. On to `O=C(O)CSc1nnc(COc2cccc3ccccc23)o1`, for which, in data set [1], the result was inactive. `N#Cc1c(-c2ccc(Cl)cc2)cc(-c2ccccc2)nc1SCC(=O)O`: the IC50 in data set [3] was 98 µM; in data set [4] it was 60 µM. For the molecule `CCOc1cc(/C=C2\C(=O)N(c3nnn[nH]3)N=C2C)cc(Cl)c1OCC`, the IC50 in data set [3] was determined as 7 µM; in data set [4], 4 µM. On to `CCOc1cc(CNc2nn[nH]n2)ccc1OCc1ccccc1`, for which the outcome in data set [1] was inactive. As for `O=C(O)c1cccc(OCC(O)Cn2cnc3ccccc32)c1` (stereo unspecified), in data set [1], the outcome was inactive. Regarding `Cc1ccc2nc(NC(=O)CSCC(=O)O)sc2c1`, in data set [1], the result was inactive. Consider `O=C(O)CSc1nnc2n(Cc3ccc(F)cc3)c3ccccc3n12`, for which the result in data set [1] was inactive.

Regarding `COc1cc2c(cc1Cc1cccc(Cl)c1F)c(=O)c(C(=O)O)cn2CCO`, the EC50 in data set [2] was 0.017 µM.

Turning to `COc1cccc(NC(=O)c2sc3[nH]c(=O)c(C(=O)O)cc3c2N)c1`, the IC50 in data set [3] was determined as 82 µM; in data set [4], 43 µM. Take `Cc1nn(-c2ccccc2)c2sc(-c3nnc(SCC(=O)O)o3)cc12`: in data set [1], the outcome was inactive.

In the case of `O=C(O)C1CC=CCC1C(=O)Nc1ccc(Cc2ccncc2)cc1` (stereo unspecified), the outcome in data set [1] was inactive.

Take `COc1ccc(/C=C2\C(=O)N(c3nnn[nH]3)N=C2C)cc1OCc1ccccc1Cl`: the IC50 is 14 µM in data set [3] and 5 µM in data set [4]. As to `O=C(CSc1ncccc1C(=O)O)Nc1cccc2ccccc12`, in data set [1], the outcome was inactive. On to `O=C(O)C(O)C(O)c1nc2cc3ccccc3cc2[nH]1` (stereo unspecified), for which the IC50 is over 100 µM in data set [3] and 46 µM in data set [4].

Consider `O=C(O)CSc1nc(-c2ccccc2)cc(C(F)(F)F)n1`, for which the IC50 in data set [3] and in data set [4] was over 100 µM in each case. For `Cc1ccc(C(=O)O)cc1NC(=O)CSc1nc2ccccc2s1`, the IC50 in data set [3] came out at 63 µM; in data set [4], 17 µM. For `CCOc1cc(C2NC(C(=O)O)CS2)ccc1OCc1cccc(C)c1` (stereo unspecified), the outcome in data set [1] was inactive. On the same count and under the same terms, then `O=C(O)COc1ccc2c(-c3ccccc3)cc(=O)oc2c1`, with “inactive”; and `CCCn1nc(NC(=O)CCC(=O)O)c2cc3cc(C)ccc3nc21`, with “inactive”. Consider `COc1cc(NC(=O)c2ccc3c(c2)C(=O)N(c2ccccc2OC)C3=O)c(C(=O)O)cc1OC`, for which the outcome in data set [1] was inactive. Same read-out and setting: then `O=C(O)CSc1ccc(-c2nc3ccccc3[nH]2)cn1`, with “inactive”.

As for `O=C(O)CN1C(=O)/C(=C2\SC(=S)N(C(Cc3ccccc3)C(=O)O)C2=O)c2ccccc21` (stereo unspecified), the IC50 in data set [3] is 92 µM; in data set [4], 66 µM. As for `COc1ccc(/C=N/Nc2nc(C(=O)O)cs2)cc1`, the outcome in data set [1] was inactive. Turning to `COc1cc(CNc2nn[nH]n2)ccc1OCc1ccc(Cl)cc1`, in data set [1], the result was inactive. For `CCN(C(=O)CCC(=O)O)c1nc(CC(=O)Nc2ccc(Cl)cc2)cs1`, the outcome in data set [1] was inactive. Same read-out and setting: then `CCn1nc(NC(=O)CCC(=O)O)c2cc3cc(C)ccc3nc21`, with “inactive”. For `CC1=NN(c2nnn[nH]2)C(=O)/C1=C\c1cc(Cl)c(O)c(Cl)c1`, the IC50 is 11 µM in data set [3] and 13 µM in data set [4]. For the molecule `Cc1cc(OCn2ccc(C(=O)O)n2)ccc1Cl`, the outcome in data set [1] was inactive. As to `CCOc1cc(CNc2nn[nH]n2)cc(Cl)c1OCc1ccc(Cl)cc1`, the IC50 in data set [3] was over 100 µM; in data set [4] it was 52 µM.

For the molecule `Cc1ccc(OCc2nnc(SC(C)C(=O)O)n2-c2ccccc2)cc1` (stereo unspecified), the outcome in data set [1] was inactive. On to `O=C(O)c1ccccc1NC(=O)c1ccccc1S(=O)(=O)Nc1ccc(Oc2ccccc2)cc1`, for which the figures for the IC50 in data set [3] and in data set [4] were 42 µM and 18 µM, respectively. The corresponding values for `Nc1c(C(=O)Nc2ccc(Cl)c(Cl)c2)sc2[nH]c(=O)c(C(=O)O)cc12` are 14 µM and 5 µM. As to `COc1cc(/C=C2\C(=O)N(c3nnn[nH]3)N=C2C)cc(Cl)c1OC`, the results for the IC50 in data set [3] and in data set [4] were 5 µM and 4 µM, respectively. Turning to `O=C(O)CSc1nnc(-c2ccco2)c(-c2ccco2)n1`, the IC50 worked out at 18 µM in data set [3] and 5 µM in data set [4]. On to `CCn1nc(NC(=O)CCCC(=O)O)c2cc3cc(C)ccc3nc21`, for which the outcome in data set [1] was inactive. The same measure, in the same setting: then `O=C(O)C1CC(=O)N(c2ccc(OCc3ccccc3Cl)cc2)C1` (stereo unspecified), with “inactive”; and `COc1ccc2[nH]c(SCC(=O)Nc3cc(C(=O)O)ccc3C)nc2c1`, with “inactive”.

As to `CCn1c(CNC(=O)CCC(=O)O)cc2ccccc21`, in data set [1], the result was inactive. Consider `CCOc1cc(/C=C2\C(=O)N(c3nnn[nH]3)N=C2C)ccc1OC`, for which the IC50 in data set [3] stood at 75 µM; in data set [4] it was 59 µM. On to `O=C(O)C1CCCCC1C(=O)Nc1ccc(Oc2cccc3ccccc23)cc1` (stereo unspecified), for which the values for the IC50 in data set [3] and in data set [4] were over 100 µM and 34 µM, respectively. The molecule further showed a CC50 in data set [5] of 3.5 µM.

In the case of `O=C(O)C1CC(=O)N(c2ccc(OCc3c(F)cccc3Cl)cc2)C1` (stereo unspecified), the outcome in data set [1] was inactive.

Consider `CCOc1cc(CNc2nn[nH]n2)ccc1OCc1ccc(C)cc1`, for which the outcome in data set [1] was inactive. `O=C(O)CSCC(=O)Nc1nc(-c2ccccc2)cs1`: in data set [1], the result was inactive. As to `O=C(O)CSc1nc(-c2cccs2)cc(C(F)(F)F)n1`, the IC50 in data set [3] and in data set [4] was over 100 µM throughout. As for `O=C(O)CSc1nc(Nc2ccccc2)nc(N2CCOCC2)n1`, the IC50 in data set [3] and in data set [4] was over 100 µM each time. On to `Cc1nc2ccccc2n1CC(O)COc1cccc(C(=O)O)c1` (stereo unspecified), for which the result in data set [1] was inactive. Regarding `O=C(CSc1nnc(-c2ccc(Cl)cc2)n1-c1ccccc1)N/N=C/c1ccccc1C(=O)O`, the outcome in data set [1] was inactive. On the same count and under the same terms, the result for `O=C(Nc1ccccc1C(=O)O)c1ccc(CN2CCc3ccccc3C2)cc1` reads “inactive”. For `CCOc1cc(N(CC)CC)ccc1/C=C1\C(=O)N(c2nnn[nH]2)N=C1C`, the IC50 in data set [3] was 61 µM; in data set [4], 65 µM.

Take `COc1cc(CNc2nn[nH]n2)ccc1OCc1c(Cl)cccc1Cl`: the outcome in data set [1] was inactive.

Take `COc1cc(C2NC(C(=O)O)CS2)ccc1OCc1c(Cl)cccc1Cl` (stereo unspecified): in data set [1], the result was inactive. Consider `Cc1ccc(C)c(NC(=O)CSc2ncccc2C(=O)O)c1`, for which the result in data set [1] was inactive.

By EC50 is commonly meant the concentration that produces a half-maximal response. Broadly, the IC50 is the concentration at which inhibition is half-maximal. Lower therefore signals greater potency. A word on the CC50: it is the concentration that lowers cell viability or growth by half. A higher CC50 goes with better tolerance by the cells.
